According to ChEMBL document CHEMBL1949501, “Novel acid-type cyclooxygenase-2 inhibitors: Design, synthesis, and structure-activity relationship for anti-inflammatory drug” (Eur J Med Chem, 2012):

How the values were obtained:
[1] = target: T1, Prostaglandin G/H synthase 2 (Homo sapiens, UniProt P35354); assay: Inhibition of COX-2-mediated 6-keto-PGF1alpha production in IL-1beta-induced HUVEC preincubated for 20 mins prior A23187 stimulation measured after 15 mins by RIA
T1 sequence (P35354 whole entry): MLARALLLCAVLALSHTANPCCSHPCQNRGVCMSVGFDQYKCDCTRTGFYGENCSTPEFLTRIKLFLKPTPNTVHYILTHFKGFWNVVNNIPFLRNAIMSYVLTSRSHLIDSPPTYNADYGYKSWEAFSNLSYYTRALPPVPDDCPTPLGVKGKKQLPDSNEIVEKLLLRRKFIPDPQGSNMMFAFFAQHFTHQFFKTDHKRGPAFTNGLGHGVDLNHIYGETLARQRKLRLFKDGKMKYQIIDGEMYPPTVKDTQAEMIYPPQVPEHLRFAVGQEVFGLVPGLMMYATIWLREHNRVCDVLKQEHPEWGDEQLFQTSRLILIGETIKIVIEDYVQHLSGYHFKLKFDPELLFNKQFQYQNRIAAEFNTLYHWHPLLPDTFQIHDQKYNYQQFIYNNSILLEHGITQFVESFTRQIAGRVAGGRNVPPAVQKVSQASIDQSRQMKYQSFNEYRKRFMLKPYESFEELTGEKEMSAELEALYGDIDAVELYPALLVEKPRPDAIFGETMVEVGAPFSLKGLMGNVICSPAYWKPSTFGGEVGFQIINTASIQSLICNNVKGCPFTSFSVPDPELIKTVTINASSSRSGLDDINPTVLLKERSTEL

[2] = target: T2, Prostaglandin G/H synthase 1 (Homo sapiens, UniProt P23219); assay: Inhibition of COX-1-mediated TXB2 production in human platelets preincubated for 20 mins prior A23187 stimulation measured after 15 mins by RIA
T2 sequence (P23219 whole entry): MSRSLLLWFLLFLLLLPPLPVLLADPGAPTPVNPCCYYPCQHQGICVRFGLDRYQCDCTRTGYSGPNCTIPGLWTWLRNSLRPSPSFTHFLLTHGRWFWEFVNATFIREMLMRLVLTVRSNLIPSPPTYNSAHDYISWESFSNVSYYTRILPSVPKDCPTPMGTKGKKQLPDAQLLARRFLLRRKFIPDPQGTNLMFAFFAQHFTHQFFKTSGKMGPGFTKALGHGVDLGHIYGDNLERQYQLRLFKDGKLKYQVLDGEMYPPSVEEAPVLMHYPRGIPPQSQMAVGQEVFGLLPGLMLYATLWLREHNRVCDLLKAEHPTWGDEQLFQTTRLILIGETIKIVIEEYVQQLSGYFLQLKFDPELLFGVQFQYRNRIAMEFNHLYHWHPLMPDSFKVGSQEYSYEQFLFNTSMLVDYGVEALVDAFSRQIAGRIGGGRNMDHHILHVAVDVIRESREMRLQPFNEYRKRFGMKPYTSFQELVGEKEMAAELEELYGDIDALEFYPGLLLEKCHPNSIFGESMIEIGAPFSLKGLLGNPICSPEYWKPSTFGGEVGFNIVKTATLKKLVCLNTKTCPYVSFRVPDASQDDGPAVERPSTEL

[3] = target: T1, Prostaglandin G/H synthase 2; assay: Inhibition of COX-2-mediated PGE2 production in LPS-induced human whole blood after 24 hrs by RIA
Outline: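 Heparinized whole blood from healthy adult volunteers mixed with compound in DMSO (0.1–100 µM final; DMSO under 0.1%) and E. coli 0111:B4 LPS (30 µg/mL final), incubated 24 h at 37 °C to induce COX-2; PGE2 synthesis measured; IC50.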

[4] = target: T2, Prostaglandin G/H synthase 1; assay: Inhibition of COX-1-mediated TXB2 production in human whole blood after 30 mins post A23187 stimulation by RIA
[5] = target: COX-1/COX-2 (Homo sapiens) (UniProt P35354+P23219); assay: Selectivity ratio of IC50 for COX-1-mediated TXB2 production in human platelets to IC50 for COX-2-mediated 6-keto-PGF1alpha production in IL-1beta-induced HUVEC
Chain of COX-1/COX-2 (Homo sapiens) (P23219 whole entry, looked up, one chain of several): as the sequence (P23219 whole entry) above

Rattus norvegicus = assay: Antiinflammatory activity in SPF/VAF Sprague-Dawley rat assessed as inhibition of carrageenan-induced paw oedema at 10 mg/kg, po administered 1 hr prior carrageenan challenge measured after 3 hrs by plethysmometry; format: functional
Outline: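 Male SPF/VAF Sprague-Dawley rats (Crj:CD(SD), 5 weeks, 110–130 g), fasted overnight, given carrageenan intraplantarly in the hind paw. Test compound or vehicle (5% (v/v) Tween 80 in distilled water) dosed orally at 1 mL/100 g body weight 1 h before carrageenan. Foot volume read by water-displacement plethysmometer before and 3 h after injection; percent inhibition relative to vehicle group taken as 0%.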

## Cc1ccnc(C(=O)c2[nH]c3ccc(OC(F)(F)F)cc3c2CC(=O)O)c1
[1]
  IC50: 39.6 nM
[2]
  IC50: 1000 nM
[3]
  IC50: 1900 nM
[4]
  IC50: > 100000 nM

## Cc1ccnc(C(=O)c2[nH]c3cc(Cl)c(F)cc3c2CC(=O)O)c1
[1]
  IC50: 6.77 nM
[2]
  IC50: 65.9 nM
[3]
  IC50: 100 nM
[5]
  Ratio IC50: 9.73
[4]
  IC50: 7700 nM

## CCc1ccc2[nH]c(C(=O)c3cc(C)ccn3)c(CC(=O)O)c2c1
[1]
  IC50: 15.7 nM
[2]
  IC50: 882 nM
[3]
  IC50: 1600 nM
[4]
  IC50: 47000 nM

## COc1ccc2c(CC(=O)O)c(C(=O)c3cc(C)ccn3)[nH]c2c1
[1]
  IC50: 128 nM
[2]
  IC50: > 10000 nM
[3]
  IC50: 1900 nM
[5]
  Ratio IC50: > 78.1
[4]
  IC50: > 100000 nM

## CCc1ccc2c(CC(=O)O)c(C(=O)c3cc(C)ccn3)[nH]c2c1
[1]
  IC50: 414 nM
[2]
  IC50: > 10000 nM

## O=C(O)Cc1c(C(=O)c2cc3c(cn2)CCCC3)[nH]c2cc(Cl)ccc12
[1]
  IC50: 19.2 nM
[2]
  IC50: > 10000 nM
[5]
  Ratio IC50: > 521

## CCOc1cnc(C(=O)c2[nH]c3cc(Cl)ccc3c2CC(=O)O)cc1CC
[1]
  IC50: 598 nM
[2]
  IC50: > 10000 nM

## Cc1ccnc(C(=O)c2[nH]c3cc(F)ccc3c2CC(=O)O)c1
[1]
  IC50: 9.81 nM
[2]
  IC50: 849 nM
[3]
  IC50: 155 nM
Rattus norvegicus
  inhibition in vivo at 10 mg/kg: 70%
[5]
  Ratio IC50: 86.5
[4]
  IC50: 33500 nM

## Cc1ccnc(C(=O)c2[nH]c3ccc(F)cc3c2CC(=O)O)c1
[1]
  IC50: 5.68 nM
[2]
  IC50: 150 nM
[3]
  IC50: 150 nM
[5]
  Ratio IC50: 26.4
[4]
  IC50: 21400 nM

## Cc1ccnc(C(=O)c2[nH]c3ccc(C(C)(C)C)cc3c2CC(=O)O)c1
[1]
  IC50: 41.5 nM
[2]
  IC50: 1510 nM

## CCc1ccnc(C(=O)c2[nH]c3ccc(OC(F)(F)F)cc3c2CC(=O)O)c1
[1]
  IC50: 421 nM
[2]
  IC50: > 10000 nM
[3]
  IC50: 5700 nM
[4]
  IC50: > 100000 nM

## COc1ccc2[nH]c(C(=O)c3cc(C)ccn3)c(CC(=O)O)c2c1
[1]
  IC50: 128 nM
[2]
  IC50: 3050 nM
[3]
  IC50: 2200 nM
[5]
  Ratio IC50: 23.8
[4]
  IC50: > 100000 nM

## CCc1cc(C(=O)c2[nH]c3cc(Cl)ccc3c2CC(=O)O)ncc1Cl
[1]
  IC50: 30.7 nM
[2]
  IC50: > 10000 nM
[5]
  Ratio IC50: > 326
